Activity calls are given as the source filed them. The calls are words filed in the database; no cut-off is given here.
What was measured:
Mus musculus [1] = organism: Mus musculus; assay: Antiangiogenic activity in C57BL/6jNpa mouse harbouring mouse B16-BL6 cells assessed as reduction in K-trans level by measuring T/C ratio measured after 3 days by DCE-MRI assay; type: functional; settings: time 3 day
Method in brief: (§1)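 C57BL/6JNpa mice bearing B16/BL6 cervical lymph-node metastases, at least 8 per group, anaesthetized and given contrast agent; DCE-MRI Ktrans and iAUEC (permeability) and Vp (plasma volume) measured before and again after daily treatment; change per mouse recorded, mean ± SEM, one-way ANOVA with Holm-Sidak comparisons versus vehicle.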

Mus musculus [2] = organism: Mus musculus; assay: Antiangiogenic activity in C57BL/6jNpa mouse harbouring mouse B16-BL6 cells assessed as reduction in tumor plasma volume measured after 3 days by DCE-MRI assay relative to control; type: functional; design: scale not given: the % may be the effect or the level left; settings: time 3 day; method in brief: as §1
B16-BL6 [3] = assay: Antitumor activity against mouse B16-BL6 cells implanted in C57BL/6jNpa mouse assessed as primary tumor growth inhibition at 100 mg/kg, po qd administered started on day 7 post implantation measured after 21 days relative to control; type: functional, organism-based; settings: time 7-21 day
Method in brief: (§2)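 Female C57BL/6JNpa mice, 50000 B16/BL6 cells intradermally in both ear pinnae; primary tumor area (mm²) imaged days 7, 14, 21; randomized day 7 into groups of 5-6, oral dosing in PEG200 or PEG300 vehicle daily (or every 2 days) for 14 days; day 21 cervical lymph nodes weighed, metastasis lysates assayed for TIE-2 by ELISA; T/C ratios.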

B16-BL6 [4] = assay: Antitumor activity against mouse B16-BL6 cells implanted in C57BL/6jNpa mouse assessed as metastatic tumor growth inhibition at 100 mg/kg, po qd administered started on day 7 post implantation measured after 21 days relative to control; type: functional, organism-based; settings: time 7-21 day; method in brief: as §2
BaF3 [5] = assay: Antiproliferative activity against mouse BaF3 cells expressing Bcr-ABL assessed as cell growth inhibition measured after 72 hrs by Alamar Blue assay; settings: BaF3, 72 h
BaF3 [6] = assay: Antiproliferative activity against mouse BaF3 cells expressing ERBB2 V659E mutant assessed as cell growth inhibition measured after 72 hrs by Alamar Blue assay; settings: BaF3, 72 h
BaF3 [7] = assay: Antiproliferative activity against mouse BaF3 cells expressing Tel-FGFR3 assessed as cell growth inhibition measured after 72 hrs by Alamar Blue assay; settings: BaF3, 72 h
BaF3 [8] = assay: Antiproliferative activity against mouse BaF3 cells expressing FLT3-ITD assessed as cell growth inhibition measured after 72 hrs by Alamar Blue assay; settings: BaF3, 72 h
BaF3 [9] = assay: Antiproliferative activity against mouse BaF3 cells expressing Tel-IGF-1R assessed as cell growth inhibition measured after 72 hrs by Alamar Blue assay; settings: BaF3, 72 h
BaF3 [10] = assay: Antiproliferative activity against mouse BaF3 cells expressing KIT D816V mutant assessed as cell growth inhibition measured after 72 hrs by Alamar Blue assay; settings: BaF3, 72 h
BaF3 [11] = assay: Antiproliferative activity against mouse BaF3 cells expressing Trp-MET assessed as cell growth inhibition measured after 72 hrs by Alamar Blue assay; settings: BaF3, 72 h
BaF3 [12] = assay: Antiproliferative activity against mouse BaF3 cells expressing PTC3-RET assessed as cell growth inhibition measured after 72 hrs by Alamar Blue assay; settings: BaF3, 72 h
BaF3 [13] = assay: Antiproliferative activity against mouse BaF3 cells expressing Tel-PDGFRbeta assessed as cell growth inhibition measured after 72 hrs by Alamar Blue assay; settings: BaF3, 72 h
BaF3 [14] = assay: Antiproliferative activity against mouse BaF3 cells assessed as cell growth inhibition measured after 72 hrs by Alamar Blue assay; settings: BaF3, 72 h
BaF3 [15] = assay: Antiproliferative activity against mouse BaF3 cells expressing NPM-ALK assessed as cell growth inhibition measured after 72 hrs by Alamar Blue assay; settings: BaF3, 72 h
HUVEC [16] = assay: Antiproliferative activity against VEGF-stimulated HUVEC cells assessed as cell growth inhibition measured after 24 hrs by BrdUrd incorporation based spectrophotometric analysis; settings: Homo sapiens
HUVEC [17] = assay: Antiproliferative activity against bFGF-stimulated HUVEC cells assessed as cell growth inhibition measured after 24 hrs by BrdUrd incorporation based spectrophotometric analysis; settings: Homo sapiens
B16-BL6 [18] = assay: Antitumor activity against mouse B16-BL6 cells implanted in C57BL/6jNpa mouse assessed as primary tumor growth inhibition by measuring T/C ratio at 100 mg/kg, po qd administered started on day 7 post implantation measured after 21 days; type: functional; settings: time 7-21 day; method in brief: as §2
B16-BL6 [19] = assay: Antitumor activity against mouse B16-BL6 cells implanted in C57BL/6jNpa mouse assessed as metastatic tumor growth inhibition by measuring T/C ratio at 100 mg/kg, po qd administered started on day 7 post implantation measured after 21 days relative to control; type: functional; settings: time 7-21 day; method in brief: as §2
Mus musculus [20] = organism: Mus musculus; assay: Antiangiogenic activity in C57BL/6jNpa mouse harbouring mouse B16-BL6 cells assessed as reduction in K-trans level measured after 3 days by DCE-MRI assay relative to control; type: functional; design: scale not given: the % may be the effect or the level left; settings: time 3 day; method in brief: as §1
Mus musculus [21] = organism: Mus musculus; assay: Antiangiogenic activity in C57BL/6jNpa mouse harbouring mouse B16-BL6 cells assessed as reduction in iAUEC level measured after 3 days by DCE-MRI assay relative to control; type: functional; design: scale not given: the % may be the effect or the level left; settings: time 3 day; method in brief: as §1
Mus musculus [22] = organism: Mus musculus; assay: Antiangiogenic activity in C57BL/6jNpa mouse harbouring mouse B16-BL6 cells assessed as reduction in iAUEC level by measuring T/C ratio measured after 3 days by DCE-MRI assay; type: functional; settings: time 3 day; method in brief: as §1
Mus musculus [23] = organism: Mus musculus; assay: Antiangiogenic activity in C57BL/6jNpa mouse harbouring mouse B16-BL6 cells assessed as reduction in tumor plasma volume by measuring T/C ratio measured after 3 days by DCE-MRI assay; type: functional; settings: time 3 day; method in brief: as §1
BN472 cell [24] = assay: Antitumor activity against rat BN472 cell implanted in Brown-Norway rat assessed as reduction in perfused blood vessels at 100 mg/kg, po qd measured upto 14 days by Hoechst staining based microscopic analysis; type: functional, organism-based; settings: time <= 14.0 day
Method in brief: (§3)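 BN472-bearing Brown-Norway rats dosed orally; Hoechst dye i.v. shortly before sacrifice to mark perfused vessels; tumors cryosectioned at 10 micron, blocked in 10 % goat serum/0.1 % Triton X-100, stained with rabbit anti-Ki67 (1:200) or anti-caspase 3 (1:10) and fluorescent secondary antibodies; fluorescence microscopy.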

BN472 cell [25] = assay: Antitumor activity against rat BN472 cell implanted in Brown-Norway rat assessed as reduction in perfused blood vessels at 100 mg/kg, po qd measured upto 14 days by Ki67 staining based microscopic analysis; type: functional, organism-based; settings: time <= 14.0 day, in the assay text read “Hoechst dye staining” for “Ki67 staining”; method in brief: as §3
BN472 cell [26] = assay: Induction of apoptosis in rat BN472 cell implanted in Brown-Norway rat assessed as effect on caspase 3 level at 100 mg/kg, po qd measured upto 14 days by microscopic analysis; type: functional, organism-based; settings: time <= 14.0 day
Method in brief: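 BN472 fragments were grown in mammary fat pads of female Brown-Norway rats and dosed orally for 14 days. Hoechst dye was given i.v. 2 min before sacrifice. Excised tumors were cut as 10 micron frozen sections, blocked with 10 % normal goat serum/0.1 % Triton X-100 and stained with rabbit anti-rat caspase 3 (1:10), then a TRITC or FITC secondary. Read by fluorescence microscopy.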

Mus musculus [27] = assay: Anti-angiogenesis activity in FVB mouse model assessed as inhibition of VEGF-induced tissue weight at 50 mg/kg, po qd treated for 4 to 6 hrs prior to chamber implantation and continuing for 4 days measured after 24 hrs post last dose; type: functional, organism-based; settings: time 5.0 day
Method in brief: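 Chamber model in female FVB mice: VEGF (2 μg/mL) agar/heparin chambers s.c. in flank, oral dosing once daily starting 4-6 h before implantation and continuing 4 days; vascularized tissue harvested and weighed 24 h after final dose; 6 mice per group.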

[28] = biological target: Hepatocyte growth factor receptor (Homo sapiens) (UniProt P08581); assay: Inhibition of human recombinant GST-fused c-MET expressed in baculovirus expression system using poly-Glu-Tyr (4:1) as substrate measured after 10 mins in presence of gamma-[33P]-ATP by scintillation counting analysis
Method in brief: (§4)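 GST-fused kinase domains were expressed in baculovirus and purified on glutathione-Sepharose. 10 min at ambient temperature, stopped with EDTA. Filter binding and scintillation counting. IC50 by linear regression of percent inhibition.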

[29] = biological target: Cyclin-dependent kinase 1 (Homo sapiens) (UniProt P06493); assay: Inhibition of human recombinant GST-fused CDK1 expressed in baculovirus expression system using poly-Glu-Tyr (4:1) as substrate measured after 10 mins in presence of gamma-[33P]-ATP by scintillation counting analysis; method in brief: as §4
[30] = biological target: Fibroblast growth factor receptor 3 (Homo sapiens) (UniProt P22607); assay: Inhibition of human recombinant GST-fused FGFR3 expressed in baculovirus expression system using poly-Glu-Tyr (4:1) as substrate measured after 10 mins in presence of gamma-[33P]-ATP by scintillation counting analysis; method in brief: as §4
[31] = biological target: Vascular endothelial growth factor receptor 2 (Mus musculus, UniProt P35918); assay: Inhibition of mouse recombinant GST-fused VEGFR2 kinase domain expressed in baculovirus expression system using poly-Glu-Tyr (4:1) as substrate measured after 10 mins in presence of gamma-[33P]-ATP by scintillation counting analysis; method in brief: as §4
[32] = Antitumor activity against rat BN472 cell implanted in Brown-Norway rat assessed as tumor growth inhibition by measuring T/C ratio at 100 mg/kg, po qd measured upto 14 days; type: functional; settings: time <= 14 day
Method in brief: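 Female Brown-Norway rats (160-180 g) given 3 mm³ BN472 tumor fragments in mammary fat pads; at about 200 mm², randomized into groups of 7-8 and dosed orally with compound or PEG300 vehicle over 14 days; tumor growth followed, T/C computed; significance by 2-way RM-ANOVA.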

[33] = biological target: T1, Vascular endothelial growth factor receptor 2 (Homo sapiens, UniProt P35968); assay: Inhibition of VEGF-induced human VEGFR2 autophosphorylation transfected in CHO cells measured after 2 hrs by chemiluminescence assay; type: cell-based
[34] = biological target: T1, Vascular endothelial growth factor receptor 2; assay: Inhibition of human recombinant GST-fused VEGFR2 kinase domain transphosphorylation expressed in baculovirus expression system using poly-Glu-Tyr (4:1) as substrate measured after 10 mins in presence of gamma-[33P]-ATP by scintillation counting analysis
[35] = Antitumor activity against rat BN472 cell implanted in Brown-Norway rat assessed as tumor growth inhibition by measuring T/C ratio at 30 mg/kg, po qd measured upto 14 days; type: functional; settings: time <= 14 day
Method in brief: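 Female Brown-Norway rats (160–180 g) received 3 mm³ BN472 tumor fragments in the mammary fat pad. Randomized at about 200 mm² tumor, 2–3 weeks after transplant, into groups of 7–8. Oral daily dosing in PEG300 vehicle for 14 days. Tumor growth curves were compared with vehicle. Experiment run twice.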

IC50 (BaF3 [5]) [nM]	IC50 (BaF3 [6]) [nM]	IC50 (BaF3 [7]) [nM]	IC50 (BaF3 [8]) [nM]	IC50 (BaF3 [9]) [nM]	IC50 (BaF3 [10]) [nM]	IC50 (BaF3 [11]) [nM]	IC50 (BaF3 [12]) [nM]	IC50 (BaF3 [13]) [nM]	IC50 (BaF3 [14]) [nM]	IC50 (BaF3 [15]) [nM]	Structure (SMILES)	IC50 (HUVEC [16]) [nM]	IC50 (HUVEC [17]) [nM]	further results
> 10000	> 10000	> 10000	> 10000	> 10000	> 10000	> 10000	> 10000	76	> 10000	> 10000	Clc1ccc(Nc2nnc(Cc3ccncc3)c3ccccc23)cc1.O=C(O)CCC(=O)O	7.1	> 3000	T/C (Mus musculus [1]): 0.49; Activity (Mus musculus [2]): 33%; Activity (B16-BL6 [3]): Active; Activity (B16-BL6 [4]): Active; T/C (B16-BL6 [18]): 0.44; T/C (B16-BL6 [19]): 0.34; Activity (Mus musculus [20]): 51%; Activity (Mus musculus [21]): 33%; T/C (Mus musculus [22]): 0.61; T/C (Mus musculus [23]): 0.67; Activity (BN472 cell [24]): Active; Activity (BN472 cell [25]): Active; Activity (BN472 cell [26]): Active
–	–	–	–	–	–	–	–	–	–	–	Cc1[nH]c(/C=C2\C(=O)Nc3ccccc32)c(C)c1CCC(=O)O	–	–	Activity (Mus musculus [27]): Active
5820	4210	2460	12	3680	2800	7400	78	–	> 10000	1010	CNC(=O)c1cc(Oc2ccc(NC(=O)Nc3ccc(Cl)c(C(F)(F)F)c3)cc2)ccn1 [SORAFENIB]	–	–	inhibition [28]: Active; inhibition [29]: Active; inhibition [30]: Active
7180	3850	1560	35	1290	1470	5120	297	2.3	> 10000	1150	CCN(CC)CCNC(=O)c1c(C)[nH]c(/C=C2\C(=O)Nc3ccc(F)cc32)c1C [SUNITINIB]	7	> 3000	inhibition [28]: Active; inhibition [29]: Active; inhibition [30]: Active
> 5500	5600	> 5500	> 5500	8400	> 5500	> 5500	2900	19	> 10000	> 5500	O=C(Nc1cccc(C(F)(F)F)c1)c1ccccc1NCc1ccncc1	1	> 3000	IC50 [31]: 55 nM; T/C (B16-BL6 [18]): 0.35; T/C (B16-BL6 [19]): 0.17; T/C [32]: 0.37
–	–	–	–	–	–	–	–	–	–	–	CCN1CCN(Cc2ccc(NC(=O)Nc3ccc(Oc4cc(NC)ncn4)cc3)cc2C(F)(F)F)CC1 [AST-487]	–	–	IC50 [33]: 230 nM; IC50 [34]: 3 nM
–	–	–	–	–	–	–	–	–	–	–	COc1cc2/c(=N/c3ccc(Br)cc3F)nc[nH]c2cc1OCC1CCN(C)CC1 [VANDETANIB]	–	–	Activity (Mus musculus [27]): Active; T/C [35]: 0.35
